Converted amounts (≈) assume the structure as drawn. The source made the active and inactive calls. The calls are words filed in the database; no cut-off is given here.
Columns and labels:
[1] = tested on: Plasmodium yoelii nigeriensis; assay: Antimalarial activity against chloroquine, mefloquine and halofantrine-resistant Plasmodium yoelii nigeriensis infected in Swiss mouse assessed as protection against parasite-induced mortality at 96 mg/kg, po administered for 4 days measured on day 28; assay type: functional, organism-based; set-up: dose 96 mg/kg, route po po po po po po po po po po po
Method in brief: (§1)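 Peters 4-day test in Swiss mice infected with multidrug-resistant P. yoelii nigeriensis. Groups of 5 mice were dosed once daily for 4 days at the stated mg/kg, oral or i.m. Mice were followed to day 28. Protection is the percentage of treated mice surviving to day 28, read from the alive/total count per group.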

[2] = tested on: Plasmodium yoelii nigeriensis; assay: Antimalarial activity against chloroquine, mefloquine and halofantrine-resistant Plasmodium yoelii nigeriensis infected in Swiss mouse assessed as suppression of parasitemia at 96 mg/kg, po administered for 4 days measured on day 4; assay type: functional; conditions: 96 h
Method in brief: (§2)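 Swiss mice infected with multidrug-resistant P. yoelii nigeriensis were treated by the Peters procedure: 5 per group, dosed daily for 4 days, oral or i.m. Parasitaemia was read on day 4 against an untreated control group. Suppression = [(c − t)/c] × 100, where c is control and t is treated parasitaemia. 100% means parasites were below the detection limit.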

[3] = tested on: Plasmodium yoelii nigeriensis; assay: Antimalarial activity against chloroquine, mefloquine and halofantrine-resistant Plasmodium yoelii nigeriensis infected in Swiss mouse assessed as protection against parasite-induced mortality at 96 mg/kg, im administered for 4 days measured on day 28; assay type: functional, organism-based; set-up: dose 96 mg/kg; method in brief: as §1
[4] = tested on: Plasmodium yoelii nigeriensis; assay: Antimalarial activity against chloroquine, mefloquine and halofantrine-resistant Plasmodium yoelii nigeriensis infected in Swiss mouse assessed as suppression of parasitemia at 96 mg/kg, im administered for 4 days measured on day 4; assay type: functional; conditions: 96 h, route intramuscular; method in brief: as §2
[5] = tested on: Plasmodium yoelii nigeriensis; assay: Antimalarial activity against chloroquine, mefloquine and halofantrine-resistant Plasmodium yoelii nigeriensis infected in Swiss mouse assessed as protection against parasite-induced mortality at 12 mg/kg, po administered for 4 days measured on day 28; assay type: functional, organism-based; set-up: dose 12 mg/kg; method in brief: as §1
[6] = Half life in rat liver microsomes at […] by HPLC-PDA analysis; assay type: ADME, Microsome
[7] = Intrinsic clearance in rat liver microsomes at […] by HPLC-PDA analysis; assay type: ADME, Microsome; conditions: read-out: CLH
Plasma = assay: Fraction unbound in rat plasma at 10 uM by ultra-filtration method; assay type: ADME, cell-free
[8] = Effective permeability coefficient of the compound in Sprague-Dawley rat intestine at 10 uM by In-situ single pass intestinal perfusion technique; assay type: ADME, tissue-based; conditions: other: in situ single pass intestinal perfusion, read-out: Peff
[9] = Solubility of the compound in distilled water after 24 hrs by shake flask method; assay type: physicochemical
[10] = Distribution coefficient, log D of the compound at pH 7.4 by HPLC-PDA analysis; assay type: physicochemical; conditions: octanol/water
[11] = tested on: Plasmodium yoelii nigeriensis; assay: Antimalarial activity against chloroquine, mefloquine and halofantrine-resistant Plasmodium yoelii nigeriensis infected in Swiss mouse assessed as protection against parasite-induced mortality at 24 mg/kg, po administered for 4 days measured on day 28; assay type: functional; method in brief: as §1
[12] = tested on: Plasmodium yoelii nigeriensis; assay: Antimalarial activity against chloroquine, mefloquine and halofantrine-resistant Plasmodium yoelii nigeriensis infected in Swiss mouse assessed as protection against parasite-induced mortality at 48 mg/kg, po administered for 4 days measured on day 28; assay type: functional; method in brief: as §1
[13] = tested on: Plasmodium yoelii nigeriensis; assay: Antimalarial activity against chloroquine, mefloquine and halofantrine-resistant Plasmodium yoelii nigeriensis infected in Swiss mouse assessed as suppression of parasitemia at 12 mg/kg, po administered for 4 days measured on day 4; assay type: functional; conditions: 96 h; method in brief: as §2
[14] = tested on: Plasmodium yoelii nigeriensis; assay: Antimalarial activity against chloroquine, mefloquine and halofantrine-resistant Plasmodium yoelii nigeriensis infected in Swiss mouse assessed as suppression of parasitemia at 24 mg/kg, po administered for 4 days measured on day 4; assay type: functional; conditions: 96 h; method in brief: as §2
[15] = tested on: Plasmodium yoelii nigeriensis; assay: Antimalarial activity against chloroquine, mefloquine and halofantrine-resistant Plasmodium yoelii nigeriensis infected in Swiss mouse assessed as suppression of parasitemia at 48 mg/kg, po administered for 4 days measured on day 4; assay type: functional; conditions: 96 h; method in brief: as §2
Cytochrome P450 2C11 = biological target: T1, Cytochrome P450 2C11 (Rattus norvegicus, UniProt P08683); assay: Inhibition of CYP2C11 in rat liver microsome using diclofenac as substrate by HPLC-PDA analysis; assay type: ADME, microsomes
T1 sequence (P08683 whole entry): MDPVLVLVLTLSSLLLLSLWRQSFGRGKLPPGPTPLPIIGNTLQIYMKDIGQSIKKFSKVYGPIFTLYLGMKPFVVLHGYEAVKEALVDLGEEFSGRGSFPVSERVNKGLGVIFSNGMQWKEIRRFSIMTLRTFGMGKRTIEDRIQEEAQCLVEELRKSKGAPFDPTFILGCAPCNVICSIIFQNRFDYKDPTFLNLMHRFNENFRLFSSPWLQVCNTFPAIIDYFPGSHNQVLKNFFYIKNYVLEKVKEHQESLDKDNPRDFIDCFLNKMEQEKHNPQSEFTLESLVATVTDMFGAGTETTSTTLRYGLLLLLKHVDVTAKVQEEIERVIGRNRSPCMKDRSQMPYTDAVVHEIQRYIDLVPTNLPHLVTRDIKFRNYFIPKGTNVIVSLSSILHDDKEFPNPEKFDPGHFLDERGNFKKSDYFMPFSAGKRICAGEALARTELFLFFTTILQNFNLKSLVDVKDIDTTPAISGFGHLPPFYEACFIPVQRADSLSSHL

Cytochrome P450 1A2 = biological target: T2, Cytochrome P450 1A2 (Rattus norvegicus, UniProt P04799); assay: Inhibition of CYP1A2 in rat liver microsome using phenacetin as substrate by HPLC-PDA analysis; assay type: ADME, microsomes
T2 sequence (P04799 whole entry): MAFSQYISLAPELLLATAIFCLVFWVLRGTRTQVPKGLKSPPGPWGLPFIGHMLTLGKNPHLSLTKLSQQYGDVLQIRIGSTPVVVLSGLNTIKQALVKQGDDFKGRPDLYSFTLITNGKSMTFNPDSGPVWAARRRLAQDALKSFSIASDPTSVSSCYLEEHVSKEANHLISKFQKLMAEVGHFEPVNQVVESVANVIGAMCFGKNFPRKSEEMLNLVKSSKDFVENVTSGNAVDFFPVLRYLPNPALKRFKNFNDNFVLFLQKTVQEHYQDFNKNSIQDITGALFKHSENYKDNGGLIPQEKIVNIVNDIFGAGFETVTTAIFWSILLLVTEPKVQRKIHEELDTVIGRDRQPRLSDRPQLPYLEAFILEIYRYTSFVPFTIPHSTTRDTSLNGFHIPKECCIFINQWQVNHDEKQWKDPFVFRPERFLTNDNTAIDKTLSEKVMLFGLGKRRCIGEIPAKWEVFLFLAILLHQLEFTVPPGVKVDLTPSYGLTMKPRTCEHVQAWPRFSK

[16] = Inhibition of CYP3A in rat liver microsome using testosterone as substrate by HPLC-PDA analysis; assay type: ADME, microsomes
Cytochrome P450 2D4 = biological target: T3, Cytochrome P450 2D4 (Rattus norvegicus, UniProt Q64680); assay: Inhibition of CYP2D4 in rat liver microsome using dextromethorphan as substrate by HPLC-PDA analysis; assay type: ADME, microsomes
T3 sequence (Q64680 whole entry): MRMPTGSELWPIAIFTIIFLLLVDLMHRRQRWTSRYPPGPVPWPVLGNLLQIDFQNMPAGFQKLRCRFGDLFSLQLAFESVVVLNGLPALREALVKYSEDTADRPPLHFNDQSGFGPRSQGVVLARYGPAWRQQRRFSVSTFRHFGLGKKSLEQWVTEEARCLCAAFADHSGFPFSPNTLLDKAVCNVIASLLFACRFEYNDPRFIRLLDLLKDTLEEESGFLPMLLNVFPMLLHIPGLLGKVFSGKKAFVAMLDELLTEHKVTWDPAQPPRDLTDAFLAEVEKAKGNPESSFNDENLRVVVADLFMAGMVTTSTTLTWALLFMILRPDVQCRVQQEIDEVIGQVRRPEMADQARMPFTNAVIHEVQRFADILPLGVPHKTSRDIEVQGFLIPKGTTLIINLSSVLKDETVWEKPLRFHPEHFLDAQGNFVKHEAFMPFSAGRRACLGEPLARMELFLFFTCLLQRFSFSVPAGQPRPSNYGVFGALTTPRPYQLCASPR

[17] = Metabolic stability in rat liver microsomes at […] after 30 mins by HPLC-PDA analysis; assay type: ADME, Microsome; conditions: read-out: Stability

Structure (SMILES)	Activity [1]	inhibition in vivo at 96 mg/kg [2]	Activity [3]	inhibition in vivo at 96 mg/kg [4]	further results
C=C(c1ccc(F)cc1)[C@H]1OOC2(CCCC2)O[C@@H]1c1ccc(F)cc1 (relative stereo)	inactive	22.5%			
C=C(c1ccccc1)[C@H]1OOC2(CCCCC2)O[C@@H]1c1ccccc1 (relative stereo)	inactive	34.5%	inactive	22.3%	
C=C(c1ccc(Cl)cc1)[C@H]1OOC2(CCCCC2)O[C@@H]1c1ccc(Cl)cc1 (relative stereo)		100%	inactive	3.45%	Activity [5]: inactive; half-life [6]: 23 min; microsomal CLint [7]: 60.3 µL/min/mg; Fu (Plasma): 0.8%; Papp at 10 µM [8]: 113 ×10⁻⁶ cm/s; solubility thermodynamic at 24 h ([9]; distilled water): 13 µM (≈ 5.27 µg/mL); logD [10]: 4.23; Activity [11]: 100%; Activity [12]: Active; inhibition in vivo at 12 mg/kg [13]: 100%; inhibition in vivo at 24 mg/kg [14]: 100%
C=C(c1ccc(C)cc1)[C@H]1OOC2(CCCCC2)O[C@@H]1c1ccc(C)cc1 (relative stereo)			inactive	16.6%	Activity [11]: inactive; Activity [12]: inactive; inhibition in vivo at 24 mg/kg [14]: 49.6%; inhibition in vivo at 48 mg/kg [15]: 89.4%
C=C(c1ccc(Br)cc1)[C@H]1OOC2(CCCCC2)O[C@@H]1c1ccc(Br)cc1 (relative stereo)		100%			
C=C(c1ccc(F)cc1)[C@H]1OOC2(CCCCC2)O[C@@H]1c1ccc(F)cc1 (relative stereo)	inactive	42.5%			
C=C(c1ccccc1)[C@H]1OOC2(O[C@@H]1c1ccccc1)C1CC3CC(C1)CC2C3 (relative stereo)	inactive	32.4%	inactive	44.8%	
C=C(c1ccc(Cl)cc1)[C@H]1OOC2(O[C@@H]1c1ccc(Cl)cc1)C1CC3CC(C1)CC2C3 (relative stereo)		77.2%			
C=C(c1ccc(C)cc1)[C@H]1OOC2(O[C@@H]1c1ccc(C)cc1)C1CC3CC(C1)CC2C3 (relative stereo)	inactive	36.7%	inactive	5.76%	
C=C(c1ccc(OC)cc1)[C@H]1OOC2(O[C@@H]1c1ccc(OC)cc1)C1CC3CC(C1)CC2C3 (relative stereo)	inactive	24.6%			
C=C(c1ccc(Br)cc1)[C@H]1OOC2(O[C@@H]1c1ccc(Br)cc1)C1CC3CC(C1)CC2C3 (relative stereo)	inactive	18.1%			
C=C(c1ccc(F)cc1)[C@H]1OOC2(O[C@@H]1c1ccc(F)cc1)C1CC3CC(C1)CC2C3 (relative stereo)	inactive	16.7%			
C=C(c1ccccc1)[C@H]1OOC2(CCCC2)O[C@@H]1c1ccccc1 (relative stereo)	inactive	23.8%	inactive	46.9%	
C=C(c1ccc(Cl)cc1)[C@H]1OOC2(CCCC2)O[C@@H]1c1ccc(Cl)cc1 (relative stereo)	inactive	63.6%			
C=C(c1ccc(C)cc1)[C@H]1OOC2(CCCC2)O[C@@H]1c1ccc(C)cc1 (relative stereo)	inactive	100%			
C=C(c1ccc(Br)cc1)[C@H]1OOC2(CCCC2)O[C@@H]1c1ccc(Br)cc1 (relative stereo)					Activity [11]: inactive; Activity [12]: 20%; inhibition in vivo at 24 mg/kg [14]: 98.6%; inhibition in vivo at 48 mg/kg [15]: 100%
CCO[C@H]1O[C@@H]2O[C@@]3(C)CC[C@H]4[C@H](C)CC[C@@H]([C@H]1C)[C@@]24OO3 [ARTEMOTIL]					IC50 (Cytochrome P450 2C11): > 100 µM; half-life [6]: 47.4 min; microsomal CLint [7]: 36.6 µL/min/mg; IC50 (Cytochrome P450 1A2): > 100 µM; IC50 [16]: > 100 µM; IC50 (Cytochrome P450 2D4): > 100 µM; Fu (Plasma): 1%; remaining at 0.5 h [17]: 50%; solubility ([9]; buffer, 24 h): Insoluble; logD [10]: 3.6; Activity [11]: 20%; Activity [12]: 100%; inhibition in vivo at 24 mg/kg [14]: 100%; inhibition in vivo at 48 mg/kg [15]: 100%
